Laboratory results reported in ChEMBL document CHEMBL5029150, “Controlling Intramolecular Interactions in the Design of Selective, High-Affinity Ligands for the CREBBP Bromodomain” (J Med Chem, 2021).
Activity calls are given as the source filed them. The rule behind the calls is not given here.

How the values were obtained:
[1] = target: T1, CREB-binding protein/Histone acetyltransferase p300 (Homo sapiens) (UniProt Q09472+Q92793); experiment: Inhibition of CREBBP/EP300 in human HCT-116 cells assessed as reduction in H3K27Ac at 10 uM for 6 hrs by Western blot analysis; type: cell-based
Outline: (§1)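 HCT116 human colorectal cancer cells were exposed to ligand at 10 μM for 6, 16 or 24 h. c-Myc, H3K18Ac and H3K27Ac levels were read by western blot, with acetylation marks expressed relative to the t = 0 level.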

[2] = target: T1, CREB-binding protein/Histone acetyltransferase p300 (Homo sapiens); experiment: Inhibition of CREBBP/EP300 in human HCT-116 cells assessed as reduction in H3K18Ac at 10 uM for 24 hrs by Western blot analysis; type: cell-based; outline: as §1
[3] = target: T1, CREB-binding protein/Histone acetyltransferase p300 (Homo sapiens); experiment: Inhibition of CREBBP/EP300 in human HCT-116 cells assessed as reduction in H3K27Ac at 10 uM for 24 hrs by Western blot analysis; type: cell-based; outline: as §1
[4] = target: T1, CREB-binding protein/Histone acetyltransferase p300 (Homo sapiens); experiment: Inhibition of CREBBP/EP300 in human HCT-116 cells assessed as reduction in H3K18Ac at 10 uM for 6 hrs by Western blot analysis; type: cell-based; outline: as §1
[5] = target: T1, CREB-binding protein/Histone acetyltransferase p300 (Homo sapiens); experiment: Inhibition of CREBBP/EP300 in human HCT-116 cells assessed as reduction in c-Myc mRNA expression at 10 uM by Q-PCR analysis; type: cell-based
[6] = target: T2, Peregrin (Homo sapiens) (UniProt P55201); experiment: Binding affinity to human BRPF1 assessed as dissociation constant up to 1 uM by BROMOscan assay; settings: dose microM <=1
T2 sequence (whole entry): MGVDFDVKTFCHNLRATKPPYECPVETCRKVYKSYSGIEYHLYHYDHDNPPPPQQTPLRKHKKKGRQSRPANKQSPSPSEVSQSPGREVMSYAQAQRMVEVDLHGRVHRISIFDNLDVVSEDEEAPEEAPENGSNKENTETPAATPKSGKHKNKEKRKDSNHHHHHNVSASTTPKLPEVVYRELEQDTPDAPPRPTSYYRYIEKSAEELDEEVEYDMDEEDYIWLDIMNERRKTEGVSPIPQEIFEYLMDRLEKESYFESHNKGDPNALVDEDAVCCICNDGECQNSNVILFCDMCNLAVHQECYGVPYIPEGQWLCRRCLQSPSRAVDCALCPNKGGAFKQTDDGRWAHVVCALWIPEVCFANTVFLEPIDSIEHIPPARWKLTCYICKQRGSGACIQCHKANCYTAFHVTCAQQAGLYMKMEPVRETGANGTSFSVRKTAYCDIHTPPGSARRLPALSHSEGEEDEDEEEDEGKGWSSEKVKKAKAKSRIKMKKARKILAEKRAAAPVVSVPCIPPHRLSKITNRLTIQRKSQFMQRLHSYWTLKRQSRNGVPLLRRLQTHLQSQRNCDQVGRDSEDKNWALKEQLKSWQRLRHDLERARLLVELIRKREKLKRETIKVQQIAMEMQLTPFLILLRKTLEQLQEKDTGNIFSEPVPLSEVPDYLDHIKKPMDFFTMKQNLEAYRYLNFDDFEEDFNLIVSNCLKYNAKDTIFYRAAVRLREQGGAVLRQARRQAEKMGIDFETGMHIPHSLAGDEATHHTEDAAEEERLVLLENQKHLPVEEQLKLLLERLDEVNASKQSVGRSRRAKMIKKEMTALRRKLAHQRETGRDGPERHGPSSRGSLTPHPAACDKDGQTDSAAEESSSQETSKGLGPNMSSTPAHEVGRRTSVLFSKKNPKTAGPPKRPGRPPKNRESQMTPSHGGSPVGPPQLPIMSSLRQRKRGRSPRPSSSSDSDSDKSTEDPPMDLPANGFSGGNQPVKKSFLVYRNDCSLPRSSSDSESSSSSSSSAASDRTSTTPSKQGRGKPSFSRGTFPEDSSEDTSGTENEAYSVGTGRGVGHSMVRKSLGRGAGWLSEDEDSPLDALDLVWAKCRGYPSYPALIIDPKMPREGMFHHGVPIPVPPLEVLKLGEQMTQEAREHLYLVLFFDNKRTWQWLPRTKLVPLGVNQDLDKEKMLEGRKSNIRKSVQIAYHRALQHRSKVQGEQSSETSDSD
Outline: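 BROMOscan competition binding panel of 12 phylogenetically diverse bromodomains, including the CREBBP and EP300 bromodomains.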

[7] = target: Bromodomain-containing protein 4 (Homo sapiens, UniProt O60885); experiment: Binding affinity to human BRD4 bromodomain 1 assessed as dissociation constant by ITC assay
[8] = target: T1, CREB-binding protein/Histone acetyltransferase p300 (Homo sapiens); experiment: Inhibition of CREBBP/EP300 in human HCT-116 cells assessed as reduction in c-Myc protein expression at 10 uM for 6 hrs by Western blot analysis; type: cell-based; outline: as §1
[9] = target: T1, CREB-binding protein/Histone acetyltransferase p300 (Homo sapiens); experiment: Inhibition of CREBBP/EP300 in human HCT-116 cells assessed as reduction in c-Myc expression at 10 uM for 24 hrs by Western blot analysis; type: cell-based; outline: as §1
[10] = target: CREB-binding protein (Homo sapiens, UniProt Q92793); experiment: Binding affinity to human CREBBP bromodomain expressed in Escherichia coli BL21 (DE3)-RIL assessed as dissociation constant by ITC assay
Chain of CREB-binding protein (Q92793 whole entry): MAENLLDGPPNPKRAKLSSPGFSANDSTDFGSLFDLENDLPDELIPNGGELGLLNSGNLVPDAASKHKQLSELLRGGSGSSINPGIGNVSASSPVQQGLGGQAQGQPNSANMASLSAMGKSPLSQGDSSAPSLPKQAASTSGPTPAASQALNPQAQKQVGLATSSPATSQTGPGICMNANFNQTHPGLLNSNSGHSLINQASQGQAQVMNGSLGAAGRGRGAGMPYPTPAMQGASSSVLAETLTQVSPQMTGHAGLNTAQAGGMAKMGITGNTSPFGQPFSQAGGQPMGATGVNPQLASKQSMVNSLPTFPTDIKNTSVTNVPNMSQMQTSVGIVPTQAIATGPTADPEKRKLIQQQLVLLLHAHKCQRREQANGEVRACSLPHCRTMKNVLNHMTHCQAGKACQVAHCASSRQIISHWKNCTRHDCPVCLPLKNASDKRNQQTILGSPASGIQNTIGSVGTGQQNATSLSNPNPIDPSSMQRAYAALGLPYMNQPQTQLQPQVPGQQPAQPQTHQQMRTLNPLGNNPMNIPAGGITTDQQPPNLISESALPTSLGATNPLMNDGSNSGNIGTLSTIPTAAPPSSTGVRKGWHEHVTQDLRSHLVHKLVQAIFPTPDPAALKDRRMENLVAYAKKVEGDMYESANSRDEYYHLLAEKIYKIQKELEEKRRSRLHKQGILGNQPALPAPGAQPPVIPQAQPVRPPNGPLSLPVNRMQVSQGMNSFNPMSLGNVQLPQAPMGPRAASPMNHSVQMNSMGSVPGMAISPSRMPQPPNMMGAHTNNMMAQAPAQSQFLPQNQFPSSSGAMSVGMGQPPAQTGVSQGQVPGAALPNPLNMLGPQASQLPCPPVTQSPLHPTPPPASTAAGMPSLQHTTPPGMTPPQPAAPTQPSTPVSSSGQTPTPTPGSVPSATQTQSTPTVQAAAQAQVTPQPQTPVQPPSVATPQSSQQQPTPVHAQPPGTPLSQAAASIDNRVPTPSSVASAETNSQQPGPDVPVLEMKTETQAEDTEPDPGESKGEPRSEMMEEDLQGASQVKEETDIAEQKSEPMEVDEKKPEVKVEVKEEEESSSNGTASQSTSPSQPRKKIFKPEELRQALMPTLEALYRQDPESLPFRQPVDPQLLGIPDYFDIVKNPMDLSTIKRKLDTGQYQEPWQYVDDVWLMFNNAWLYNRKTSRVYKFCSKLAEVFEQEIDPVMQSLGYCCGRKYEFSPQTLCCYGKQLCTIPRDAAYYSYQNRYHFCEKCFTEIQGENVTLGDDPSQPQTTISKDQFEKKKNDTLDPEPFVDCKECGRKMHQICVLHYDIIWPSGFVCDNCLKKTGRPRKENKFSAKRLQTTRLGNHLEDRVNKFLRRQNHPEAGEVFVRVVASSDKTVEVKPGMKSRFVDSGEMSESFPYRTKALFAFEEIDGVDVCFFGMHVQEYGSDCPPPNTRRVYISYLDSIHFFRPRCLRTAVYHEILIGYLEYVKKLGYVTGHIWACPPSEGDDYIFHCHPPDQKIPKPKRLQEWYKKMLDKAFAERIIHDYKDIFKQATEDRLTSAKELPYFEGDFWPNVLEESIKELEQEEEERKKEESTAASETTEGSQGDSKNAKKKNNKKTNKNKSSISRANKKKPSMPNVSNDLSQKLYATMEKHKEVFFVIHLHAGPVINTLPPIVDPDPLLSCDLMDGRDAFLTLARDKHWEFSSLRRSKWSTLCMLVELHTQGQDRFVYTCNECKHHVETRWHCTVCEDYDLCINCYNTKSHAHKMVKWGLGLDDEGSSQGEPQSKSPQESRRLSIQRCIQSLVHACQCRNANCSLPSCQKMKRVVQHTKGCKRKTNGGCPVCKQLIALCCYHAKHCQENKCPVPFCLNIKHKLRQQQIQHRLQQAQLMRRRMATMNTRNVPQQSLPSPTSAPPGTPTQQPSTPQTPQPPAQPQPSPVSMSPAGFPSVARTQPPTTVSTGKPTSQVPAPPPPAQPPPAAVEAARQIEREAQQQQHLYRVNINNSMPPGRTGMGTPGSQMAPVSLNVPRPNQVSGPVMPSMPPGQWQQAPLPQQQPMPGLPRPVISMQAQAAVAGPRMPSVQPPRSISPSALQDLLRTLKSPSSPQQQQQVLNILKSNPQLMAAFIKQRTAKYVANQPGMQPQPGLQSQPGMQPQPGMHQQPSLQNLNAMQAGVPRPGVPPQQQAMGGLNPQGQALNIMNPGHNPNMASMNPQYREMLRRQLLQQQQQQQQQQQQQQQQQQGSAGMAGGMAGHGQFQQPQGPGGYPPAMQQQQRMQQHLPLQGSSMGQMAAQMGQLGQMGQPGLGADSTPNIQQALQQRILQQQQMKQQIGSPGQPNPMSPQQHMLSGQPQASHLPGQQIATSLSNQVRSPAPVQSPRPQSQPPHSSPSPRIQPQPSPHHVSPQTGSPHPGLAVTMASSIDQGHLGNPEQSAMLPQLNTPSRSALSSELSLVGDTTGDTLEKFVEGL

T1 sequence (Q09472 whole entry, looked up): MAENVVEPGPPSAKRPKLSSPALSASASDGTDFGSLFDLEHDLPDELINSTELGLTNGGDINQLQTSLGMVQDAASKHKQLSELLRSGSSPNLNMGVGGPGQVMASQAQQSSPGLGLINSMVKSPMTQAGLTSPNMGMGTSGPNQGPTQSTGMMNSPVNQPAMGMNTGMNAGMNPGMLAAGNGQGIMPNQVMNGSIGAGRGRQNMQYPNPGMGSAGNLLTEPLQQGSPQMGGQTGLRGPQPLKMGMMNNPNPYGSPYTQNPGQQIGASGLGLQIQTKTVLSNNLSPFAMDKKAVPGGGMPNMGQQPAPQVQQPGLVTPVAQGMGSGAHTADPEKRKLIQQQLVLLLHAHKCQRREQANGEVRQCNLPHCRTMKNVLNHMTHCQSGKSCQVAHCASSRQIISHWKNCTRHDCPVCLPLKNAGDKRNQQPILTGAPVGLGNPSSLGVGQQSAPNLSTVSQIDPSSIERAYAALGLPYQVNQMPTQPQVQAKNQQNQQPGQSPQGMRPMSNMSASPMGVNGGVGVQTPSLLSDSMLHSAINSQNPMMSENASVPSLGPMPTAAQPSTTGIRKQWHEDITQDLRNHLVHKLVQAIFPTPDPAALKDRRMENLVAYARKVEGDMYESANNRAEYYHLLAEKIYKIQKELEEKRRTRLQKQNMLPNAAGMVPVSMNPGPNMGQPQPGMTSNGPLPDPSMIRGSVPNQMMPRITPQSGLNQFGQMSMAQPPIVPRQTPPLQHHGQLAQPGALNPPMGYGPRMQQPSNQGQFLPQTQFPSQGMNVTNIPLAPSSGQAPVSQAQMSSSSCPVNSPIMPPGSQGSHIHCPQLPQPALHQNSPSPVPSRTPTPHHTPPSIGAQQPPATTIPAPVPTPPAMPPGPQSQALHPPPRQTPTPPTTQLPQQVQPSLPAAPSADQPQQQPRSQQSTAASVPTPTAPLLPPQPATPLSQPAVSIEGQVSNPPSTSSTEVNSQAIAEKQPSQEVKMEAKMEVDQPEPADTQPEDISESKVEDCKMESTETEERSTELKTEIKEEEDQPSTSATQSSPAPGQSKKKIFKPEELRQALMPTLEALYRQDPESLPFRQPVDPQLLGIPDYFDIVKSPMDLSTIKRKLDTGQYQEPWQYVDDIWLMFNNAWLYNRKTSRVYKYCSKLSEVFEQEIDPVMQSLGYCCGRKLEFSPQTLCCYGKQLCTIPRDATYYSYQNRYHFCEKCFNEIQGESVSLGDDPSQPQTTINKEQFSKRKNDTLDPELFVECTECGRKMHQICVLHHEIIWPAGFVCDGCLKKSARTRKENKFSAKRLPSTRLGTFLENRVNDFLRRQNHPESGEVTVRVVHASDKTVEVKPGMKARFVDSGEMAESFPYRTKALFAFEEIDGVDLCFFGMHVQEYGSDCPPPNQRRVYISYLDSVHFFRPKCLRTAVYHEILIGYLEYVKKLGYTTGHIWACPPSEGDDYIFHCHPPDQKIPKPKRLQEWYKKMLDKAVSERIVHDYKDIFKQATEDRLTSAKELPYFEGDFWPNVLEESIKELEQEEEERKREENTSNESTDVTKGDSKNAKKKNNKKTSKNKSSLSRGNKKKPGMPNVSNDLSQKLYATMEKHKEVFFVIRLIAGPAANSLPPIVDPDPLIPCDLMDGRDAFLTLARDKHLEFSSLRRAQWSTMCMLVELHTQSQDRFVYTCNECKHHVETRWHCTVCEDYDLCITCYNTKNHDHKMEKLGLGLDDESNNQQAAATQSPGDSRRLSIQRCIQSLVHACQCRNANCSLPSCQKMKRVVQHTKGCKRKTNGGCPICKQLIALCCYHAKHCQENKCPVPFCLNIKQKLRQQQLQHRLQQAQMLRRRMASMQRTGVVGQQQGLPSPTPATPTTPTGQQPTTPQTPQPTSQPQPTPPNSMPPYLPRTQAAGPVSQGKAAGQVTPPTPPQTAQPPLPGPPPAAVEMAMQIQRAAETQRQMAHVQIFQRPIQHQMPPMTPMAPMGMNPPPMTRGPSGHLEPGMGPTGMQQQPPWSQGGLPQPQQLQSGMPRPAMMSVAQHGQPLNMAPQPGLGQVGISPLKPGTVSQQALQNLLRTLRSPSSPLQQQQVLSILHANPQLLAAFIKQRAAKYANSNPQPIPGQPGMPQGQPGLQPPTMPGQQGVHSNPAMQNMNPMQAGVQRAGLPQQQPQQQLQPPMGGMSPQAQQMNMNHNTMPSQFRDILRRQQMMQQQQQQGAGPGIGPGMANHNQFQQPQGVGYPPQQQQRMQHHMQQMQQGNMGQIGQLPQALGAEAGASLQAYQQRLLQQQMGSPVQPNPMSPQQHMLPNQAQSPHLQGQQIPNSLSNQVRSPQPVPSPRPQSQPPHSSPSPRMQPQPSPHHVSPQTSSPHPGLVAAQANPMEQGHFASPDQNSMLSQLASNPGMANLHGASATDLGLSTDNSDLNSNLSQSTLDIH
T1 sequence (Q92793 whole entry, looked up): as the sequence (Q92793 whole entry) above

| inhibition [1] | inhibition [2] | inhibition [3] | inhibition [4] | inhibition [5] | Activity [6] | Kd [7] | inhibition [8] | inhibition [9] | Kd [10] | SMILES |
| --- | --- | --- | --- | --- | --- | --- | --- | --- | --- | --- |
| 70% | 30% | 30% | 70% | Active | inactive | Not Active | Active |  |  | COc1ccc2c(c1)N(CCC/C=C/c1cccc3c1N[C@H](C)CC(=O)N3)CCC2 |
|  |  |  |  |  | inactive |  |  | inactive | Not Active | COc1ccc2c(c1)N(CCC/C=C/c1cccc3c1N[C@@H](C)CC(=O)N3)CCC2 |
